GSTO1 inh = blocks human GSTO1 in RBBP9 counter-screen | inhibition, % at 5.96 µM | P78417 | actives 1.1% (n = 300,000) | recombinant GSTO1, activity-based probe fluorescence polarization;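 active = inhibition above the campaign mean inhibition plus 3 SD, cut at about 35% in these data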
Fh CTSL1 inh = cathepsin L1 inhibition, PFM18AAP counter-screen; actives 0.49% (n = 300,000); recombinant F. hepatica cathepsin L1, Z-Leu-Arg-MCA fluorescence; inhibition, % at 5.96 µM;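 active = inhibition above the mean of all tested compounds plus 3 SD, set per screening campaign, cut at about 17% in these data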
TDP2 inh = blocks human TDP2 phosphodiesterase activity | AID 720702 | O95551 | recombinant TDP2, T5PNP hydrolysis, p-nitrophenol absorbance 415 nm | actives 0.34% (n = 370,000) | inhibition, % at 12.8 µM;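 active = inhibition above the mean of all tested compounds plus 3 SD, set per campaign, cut at about 25% in these data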
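System: recombinant human TDP2 / Amount: 120 nM TDP2 per well / Also added: 5 mM T5PNP chromogenic substrate / Doses: 12.8 µM single point, 1% DMSO / Incubation: 2 h at 37 °C / Detection: p-Nitrophenol epi absorbance / Evaluation: % inhibition relative to enzyme-containing and enzyme-free wells / Repeats: singlicate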
PAD4 inh = inhibitors of human PAD4 | actives 0.41% (n = 330,000) | recombinant PAD4, RCA probe fluorescence polarization | AID 485272 | inhibition, % at 6.36 µM | Q9UM07;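 active = percent inhibition above a cutoff equal to the mean of all tested compounds plus 3 SD, cut at about 15% in these data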
Target sequence (Q9UM07 whole entry, looked up): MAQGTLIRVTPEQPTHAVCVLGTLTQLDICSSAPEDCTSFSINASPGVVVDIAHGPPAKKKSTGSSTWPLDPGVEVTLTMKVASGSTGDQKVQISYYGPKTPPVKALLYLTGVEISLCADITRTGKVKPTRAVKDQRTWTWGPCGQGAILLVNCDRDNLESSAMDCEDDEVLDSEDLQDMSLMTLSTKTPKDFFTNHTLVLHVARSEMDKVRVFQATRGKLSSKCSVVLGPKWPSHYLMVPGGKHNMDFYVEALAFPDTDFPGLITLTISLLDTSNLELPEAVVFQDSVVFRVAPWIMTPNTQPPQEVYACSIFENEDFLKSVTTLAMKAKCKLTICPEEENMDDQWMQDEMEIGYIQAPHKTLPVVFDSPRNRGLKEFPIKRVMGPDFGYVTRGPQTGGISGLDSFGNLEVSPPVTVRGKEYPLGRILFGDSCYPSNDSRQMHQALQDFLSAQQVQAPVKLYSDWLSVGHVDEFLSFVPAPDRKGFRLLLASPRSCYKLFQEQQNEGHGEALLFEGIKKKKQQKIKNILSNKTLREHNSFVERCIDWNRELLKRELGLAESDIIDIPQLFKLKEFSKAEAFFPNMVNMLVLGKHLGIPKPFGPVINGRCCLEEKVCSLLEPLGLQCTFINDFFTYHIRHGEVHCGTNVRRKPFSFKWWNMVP
PRMT1 inh = inhibitors of human PRMT1 | inhibition, % at 2.79 µM | recombinant PRMT1, activity-based probe fluorescence polarization | Q99873 | actives 1.3% (n = 370,000);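 active = inhibition above about 21% made by adding two undisclosed values, limit read from the data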
Numbers stand for hits; - = inactive; . = no result shown. Most compounds without a hit are left out; they make up all but 2.5% or so of the library.

SMILES	GSTO1 inh	Fh CTSL1 inh	TDP2 inh	PAD4 inh	PRMT1 inh
CCOC(=O)Cc1nn(Cc2ccc(Cl)cc2)c(=O)c2ccccc12	-	18	-	-	-
CCCCC1=CC2=CC(=O)C(C)(OC(=O)c3ccc(Cl)nc3)C(=O)C2=CO1 (stereo unspecified)	-	-	.	20.4	.
C[n+]1c2n(c3ccccc31)N=C(c1ccc(-c3ccccc3)cc1)CS2	-	-	-	-	-
O=C(N/N=C/c1sc2ccccc2c1O)c1cccc2ccccc12	42	-	-	-	55
C[C@H]1[C@@H](OC(=O)NCCc2c[nH]c3ccccc23)CC[C@@]23CCCN2C(=O)CCC[C@@H]13	.	.	-	.	-
CCN(CC)C(=O)CC[C@H]1CC[C@]2(CCCN(S(=O)(=O)c3ccccc3)C2)O1	.	.	-	.	-
O=C(N/N=C/c1c[nH]c2ccccc12)c1cccc(O)c1	-	-	-	-	-
Cc1cccc(NC(=O)COC(=O)CNC(=O)C2CCCCC2)c1	-	25	-	-	-
Fc1ccc(-c2nc(-c3cccs3)[nH]c2-c2ccc(F)cc2)cc1	-	-	-	-	-
Cc1cc(C)c(NC(=O)CS)c(Cl)c1	-	-	-	-	-
Cc1occc1C(=O)NNC(=S)NCc1ccccc1	-	17	-	-	-
CCCOc1ccc(N2C(=O)CC(N3CCOCC3)C2=O)cc1 (stereo unspecified)	-	-	-	-	-
Nc1ncnc(NC2CCS(=O)(=O)C2)c1[N+](=O)[O-] (stereo unspecified)	-	49	-	-	-
O=C(OCC#CCSc1nnc(-c2cccc3ccccc23)o1)c1ccc(F)cc1F	.	.	-	.	-
CCOc1ccc2nc(SC3CC(=O)N(c4ccccc4)C3=O)sc2c1 (stereo unspecified)	-	-	.	-	.
O=C(CSc1ccccn1)NCc1ccc2c(c1)OCO2	-	17	-	-	-
Nn1c(C2COc3ccccc3O2)n[nH]c1=S (stereo unspecified)	35	-	-	-	-
CCCCCCCCCCC[C@@H](C[C@@H]1OC(=O)[C@H]1CCCCCC)OC(=O)[C@H](CC(C)C)NC=O	-	21.4	-	-	-
COc1cc(C2C(C#N)=C(N)N(c3cccnc3)C3=C2C(=O)CCC3)ccc1O (stereo unspecified)	-	-	-	-	-
CN(CCOC(=O)c1cccs1)C1CN(Cc2cn(Cc3ccccc3Cl)nn2)S(=O)(=O)C1 (stereo unspecified)	.	.	-	.	-
N#CC1=C(S)N(c2ccccc2)C(c2ccc(-c3ccc(Cl)c(Cl)c3)o2)NC1=O (stereo unspecified)	-	-	26	-	-
Cc1ccc(N2C(=O)C(Cl)=C(N3CCN(C)CC3)C2=O)c(C)c1	-	27	-	-	-
CC(=O)Nc1ccc(CN2C(=O)C(C)ON=C2c2ccccc2-c2ccco2)cc1 (stereo unspecified)	.	.	-	.	23
CCCCN1CN2Cc3cc(F)ccc3C2CS1(=O)=O (stereo unspecified)	.	.	-	.	-
CC1CCN(c2ccccc2NC(=O)c2ccc(F)cc2)CC1	-	18	-	-	-
SMILES	GSTO1 inh	Fh CTSL1 inh	TDP2 inh	PAD4 inh	PRMT1 inh
COC(=O)C1CN(Cc2ccc(Cl)cc2)CCS(=O)(=O)N1Cc1cn(Cc2ccccc2)nn1 (stereo unspecified)	.	.	-	.	-
O=C(Nc1ccccc1C(=O)O)c1cc(S(=O)(=O)N2CCCCC2)c(Cl)cc1Cl	36	-	-	-	-
CC1=CC(C)(C)NC(=S)N1c1ccccc1C	-	-	-	-	-
COc1ccc2cc(C(=O)N/N=C/c3sc4ccccc4c3O)ccc2c1	-	-	-	-	25
Cc1cccc(NC(=S)NCc2cccn2C)c1	37.5	-	-	-	-
S=c1[nH]nc(-c2ccco2)n1/N=C/c1cccc(Cl)c1	-	-	-	-	-
COC(=O)C1=C(C)N(C)C(=S)N(C)C1c1ccc(OC)cc1 (stereo unspecified)	-	17.4	-	-	-
N=C1/C(=C\c2ccc(-c3cccc(C(=O)O)c3)o2)C(=O)N=C2SC=C(c3ccccc3)N12	-	-	-	-	22.0
CC(C)(C)OC(=O)NCCCC1=CC2=CC(=O)C(C)(OC(=O)C3CCCC3)C(=O)C2=CO1 (stereo unspecified)	-	-	.	26.1	.
CCCN(CCC)S(=O)(=O)c1ccc(Cl)c([N+](=O)[O-])c1	35	-	-	-	-
CCOC(=O)c1cnc2c(C(=O)OC)cccc2c1NCc1ccco1	-	-	-	-	21.8
Cc1ccc2[nH]c3c(c2c1)CN(C(=O)CN(C)CC1OCCO1)CC3	-	17	-	-	22
O=C1Nc2ccccc2SC1=Cc1ccccc1	.	.	-	.	-
O=C(CSc1nnc(-c2cccnc2)n1-c1ccc(Cl)cc1)c1ccc(F)cc1	.	.	-	.	-
Cc1cc(C)n(CC(O)Cn2c(C)c(C)c3ccccc32)n1 (stereo unspecified)	-	19	-	-	-
Cc1cc2c3c(c1)C1(SCC(=O)N1c1ccc(F)cc1)C(=O)N3C(C)(C)CC2C (stereo unspecified)	-	-	-	-	-
COC(=O)[C@]12C[C@H](CC(=O)NCCCN3CCCC3=O)C(=O)N(Cc3cccc4ccccc34)C1=C[C@H](C(C)(C)C)O[C@@H]2C	.	.	-	.	-
CC1CCCN(CCC(=O)c2ccc(Br)cc2)C1 (stereo unspecified)	-	-	-	-	-
CC(C)CC(NC(=O)C(COCc1ccccc1)NC(=O)OC(C)(C)C)C(=O)NN (stereo unspecified)	-	18	-	-	-
COc1ccc(-c2cc(C(=O)NN=C/C(C)=C/c3ccccc3)[nH]n2)cc1	.	.	-	.	-
Cc1ccc(NC(=O)c2sc(N)nc2-c2ccccc2)cc1C	-	34	-	-	-
COc1ccc(NC(=S)NNC(=O)COc2ccc(Cl)cc2Cl)cc1	-	-	-	-	24
CCCc1cc(=O)[nH]c(SCC(=O)N2CCN(S(=O)(=O)c3ccc(Cl)cc3)CC2)n1	-	-	-	-	-
CC(=C/C(=O)O)/C=C/c1ccco1	-	-	-	-	-
COC(=O)[C@H](CC(C)C)N(CCc1cn(Cc2ccccc2)nn1)S(=O)(=O)c1ccc(F)cc1Br	.	.	-	.	-
COc1cc(OC)c(-c2c3cc(O)c(=O)cc-3oc3cc(O)c(O)cc23)cc1OC	-	-	-	-	24
Cc1ccc(OCCOCCN2CCN(C)CC2)c([N+](=O)[O-])c1	-	18	-	-	-
Cc1ccc2c(c1)C(O)(CC(=O)/C=C/C=C/c1ccccc1)C(=O)N2 (stereo unspecified)	-	21	-	-	-
